The subject of data set [1] is Caco-2 cells monolayer. As to the kind of experiment: In vitro transport across the Caco-2 cells monolayer. The class given is in vitro ADME. The note with it: 80 μg/mL equivalent drug, up to 240 min. A digest of the protocol: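 Caco-2 cells in RPMI with 10% FBS and 1% penicillin/streptomycin (37 °C, 5% CO2) seeded at 10 × 10⁴ cells/insert on Geltrex-coated 0.3 μm polycarbonate inserts, fed every 2 days for 21 days. Only monolayers with TEER > 300 Ω·cm² were used. Test compound was dispersed in medium and applied apically. Basolateral samples at 30–240 min were replaced with warm medium. Three inserts per time point; HPLC.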
In general terms: Passage across Caco-2 layers is used to estimate intestinal permeability.

A short description of data set [2]: Screening solubility of sorafenib in oils, surfactants and cosolvents. Format: physicochemical. The conditions noted are these: 37 °C, thermodynamic from solid.

Counter-ions that a name gives are not always drawn.

From paper PMC10139733 (Journal of drug delivery science and technology, 2023) come the findings set out here.

Turning to `CNC(=O)c1cc(Oc2ccc(NC(=O)Nc3ccc(Cl)c(C(F)(F)F)c3)cc2)ccn1` [sorafenib, Sorafenib tosylate], the “Penetration of sorafenib across the monolayer, apical to basolateral” value in data set [1] is listed as “absolutely no penetration”. The solubility (commonly the concentration that dissolves in the medium under given conditions) at 24 h amounted to 5160 ± 800 µg/mL in data set [2] (capmul MCM (oil), oil or lipid); 42.8 ± 7.6 µg/mL in data set [2] (captex 355 (oil), oil or lipid); 279 ± 6.5 µg/mL in data set [2] (carpyol 90 (oil), oil or lipid); 53 ± 13.7 µg/mL in data set [2] (corn oil, oil or lipid); 5800 ± 800 µg/mL in data set [2] (ethanol (cosolvent), organic solvent or mixture); 37.9 ± 7.2 µg/mL in data set [2] (isopropyl myristate (oil), oil or lipid). Moreover, the solubility at 24 h in data set [2] (labrafil M 1944 CS (oil), oil or lipid) stood at 350 ± 50 µg/mL; in data set [2] (labrafil M 2125 CS (oil), oil or lipid) it was 279 ± 44.9 µg/mL; in data set [2] (lauroglycol (oil), oil or lipid), 298 ± 184 µg/mL; in data set [2] (mineral oil, oil or lipid) it was 47.6 ± 25.2 µg/mL; in data set [2] (olive oil, oil or lipid), 35 ± 0.6 µg/mL; in data set [2] (peceol (oil), oil or lipid), 900 ± 500 µg/mL. The solubility at 24 h in data set [2] (soybean oil, oil or lipid) turned out to be 64 ± 49.3 µg/mL; in data set [2] (triacetin (oil), oil or lipid) it was 113 ± 62.5 µg/mL.
